Results published in ChEMBL document CHEMBL4118216, “Adamantyl thioureas as soluble epoxide hydrolase inhibitors” (Bioorg Med Chem Lett, 2018).
In brackets after ≈: the same amount, converted by molar mass.

What was measured:
[1] = Aqueous solubility of the compound in 0.1 M sodium phosphate buffer at pH 7.4; type: physicochemical
In short: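 Solubility determined in 0.1 M sodium phosphate buffer, pH 7.4, with 1% DMSO present.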

[2] = target: T1, Bifunctional epoxide hydrolase 2 (Homo sapiens, UniProt P34913); experiment: Inhibition of recombinant human sEH expressed in baculovirus expression system using CMNPC as substrate preincubated for 5 mins followed by substrate addition measured for 10 mins by fluorescent based assay
T1 sequence (P34913 whole entry): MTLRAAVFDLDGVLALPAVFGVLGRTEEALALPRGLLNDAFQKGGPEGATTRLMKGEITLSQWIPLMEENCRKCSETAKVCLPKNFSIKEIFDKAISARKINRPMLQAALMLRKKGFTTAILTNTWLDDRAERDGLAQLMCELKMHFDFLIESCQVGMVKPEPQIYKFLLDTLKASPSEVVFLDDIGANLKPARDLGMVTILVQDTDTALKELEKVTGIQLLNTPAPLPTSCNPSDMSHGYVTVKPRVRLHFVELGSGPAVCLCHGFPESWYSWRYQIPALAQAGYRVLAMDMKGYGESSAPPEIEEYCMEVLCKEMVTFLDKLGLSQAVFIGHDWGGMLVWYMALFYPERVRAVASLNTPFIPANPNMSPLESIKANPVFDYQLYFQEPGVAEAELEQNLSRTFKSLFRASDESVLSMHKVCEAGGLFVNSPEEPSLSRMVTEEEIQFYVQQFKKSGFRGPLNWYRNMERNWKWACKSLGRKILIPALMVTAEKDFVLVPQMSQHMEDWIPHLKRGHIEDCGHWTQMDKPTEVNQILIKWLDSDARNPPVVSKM
In short: (§1)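 Kinetic fluorescent assay giving IC50 values; each value is the mean of three separate experiments.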

[3] = target: T2, Bifunctional epoxide hydrolase 2 (Mus musculus, UniProt P34914); experiment: Inhibition of recombinant mouse sEH expressed in baculovirus expression system using CMNPC as substrate preincubated for 5 mins followed by substrate addition measured for 10 mins by fluorescent based assay; in short: as §1
T2 sequence (P34914 whole entry): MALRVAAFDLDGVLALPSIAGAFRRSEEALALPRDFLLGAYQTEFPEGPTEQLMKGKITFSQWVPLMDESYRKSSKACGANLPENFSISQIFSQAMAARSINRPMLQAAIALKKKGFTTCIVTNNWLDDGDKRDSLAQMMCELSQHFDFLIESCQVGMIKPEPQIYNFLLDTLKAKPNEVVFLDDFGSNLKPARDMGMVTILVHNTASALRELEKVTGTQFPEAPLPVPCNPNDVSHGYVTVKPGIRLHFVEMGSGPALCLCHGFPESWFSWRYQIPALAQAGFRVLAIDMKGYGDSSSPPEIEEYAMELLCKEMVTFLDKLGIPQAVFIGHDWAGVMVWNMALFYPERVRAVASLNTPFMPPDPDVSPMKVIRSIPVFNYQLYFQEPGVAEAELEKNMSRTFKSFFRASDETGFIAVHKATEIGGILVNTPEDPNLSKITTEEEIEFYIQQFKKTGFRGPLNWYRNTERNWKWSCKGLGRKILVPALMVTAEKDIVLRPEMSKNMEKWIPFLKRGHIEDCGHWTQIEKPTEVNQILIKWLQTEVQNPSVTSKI

[4] = target: T3, Bifunctional epoxide hydrolase 2 (Rattus norvegicus, UniProt P80299); experiment: Inhibition of rat sEH using CMNPC as substrate preincubated for 5 mins followed by substrate addition measured for 10 mins by fluorescent based assay; in short: as §1
T3 sequence (P80299 whole entry): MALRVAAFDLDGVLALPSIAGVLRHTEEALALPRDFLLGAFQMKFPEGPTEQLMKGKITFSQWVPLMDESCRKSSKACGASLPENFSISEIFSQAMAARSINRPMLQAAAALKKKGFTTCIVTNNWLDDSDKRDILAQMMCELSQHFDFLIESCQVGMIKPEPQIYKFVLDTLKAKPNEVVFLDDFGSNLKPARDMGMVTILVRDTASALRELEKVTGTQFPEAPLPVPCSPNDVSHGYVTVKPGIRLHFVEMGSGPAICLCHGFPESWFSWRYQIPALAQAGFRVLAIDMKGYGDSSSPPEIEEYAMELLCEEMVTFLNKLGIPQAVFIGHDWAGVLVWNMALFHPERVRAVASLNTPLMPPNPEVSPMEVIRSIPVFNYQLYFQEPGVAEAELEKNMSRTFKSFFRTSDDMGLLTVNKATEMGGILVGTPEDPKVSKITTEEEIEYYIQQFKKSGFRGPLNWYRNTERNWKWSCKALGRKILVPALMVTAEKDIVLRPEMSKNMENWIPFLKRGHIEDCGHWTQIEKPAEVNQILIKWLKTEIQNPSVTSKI

CC(N=C(S)NCc1ccccc1)C12CC3CC(CC(C3)C1)C2 (stereo unspecified)
solubility [1]: 40 to 50 µM (≈ 13.1 to 16.4 µg/mL) | IC50 [2]: 234 nM

O=C(NCCCCNC(=O)NCC12CC3CC(CC(C3)C1)C2)NCC12CC3CC(CC(C3)C1)C2
solubility [1]: 50 to 75 µM (≈ 23.5 to 35.3 µg/mL)

CC(NC(=O)NCCCCNC(=O)NC(C)C12CC3CC(CC(C3)C1)C2)C12CC3CC(CC(C3)C1)C2 (stereo unspecified)
solubility [1]: 10 to 25 µM (≈ 4.99 to 12.5 µg/mL)

CC(NC(=O)NCCCCCCCCNC(=O)NC(C)C12CC3CC(CC(C3)C1)C2)C12CC3CC(CC(C3)C1)C2 (stereo unspecified)
solubility [1]: 10 to 25 µM (≈ 5.55 to 13.9 µg/mL)

O=C(NCCCCCCCCNC(=O)NC1C2CC3CC(C2)CC1C3)NC1C2CC3CC(C2)CC1C3 (stereo unspecified)
solubility [1]: 5 to 10 µM (≈ 2.49 to 4.99 µg/mL)

O=C(NC12CC3CC(CC(C3)C1)C2)NC12CC3CC(CC(C3)C1)C2
solubility [1]: 5 to 10 µM (≈ 1.64 to 3.29 µg/mL)

S=C(NCCCCNC(=S)NCC12CC3CC(CC(C3)C1)C2)NCC12CC3CC(CC(C3)C1)C2
solubility [1]: 140 to 160 µM (≈ 70.4 to 80.5 µg/mL)

CC12CC3CC(C)(C1)CC(NC(=S)NC1C4CC5CC(C4)CC1C5)(C3)C2 (stereo unspecified)
solubility [1]: 80 to 90 µM (≈ 29.8 to 33.5 µg/mL) | IC50 [2]: 152 nM

S=C(Nc1ccc(C23CC4CC(CC(C4)C2)C3)cc1)NC12CC3CC(CC(C3)C1)C2
solubility [1]: 30 to 40 µM (≈ 12.6 to 16.8 µg/mL) | IC50 [2]: 1250 nM

S=C(NCCCNC(=S)NC12CC3CC(CC(C3)C1)C2)NC12CC3CC(CC(C3)C1)C2
solubility [1]: 90 to 100 µM (≈ 41.5 to 46.1 µg/mL) | IC50 [2]: 97.6 nM | IC50 [3]: 74.9 nM | IC50 [4]: 43.3 nM

S=C(NCC12CC3CC(CC(C3)C1)C2)NC1C2CC3CC(C2)CC1C3 (stereo unspecified)
solubility [1]: 30 to 40 µM (≈ 10.8 to 14.3 µg/mL) | IC50 [2]: 902 nM

Fc1ccc(NC(=S)NCC23CC4CC(CC(C4)C2)C3)cc1
solubility [1]: 150 to 175 µM (≈ 47.8 to 55.7 µg/mL) | IC50 [2]: 159 nM

S=C(NCCc1ccccc1)NC1C2CC3CC(C2)CC1C3 (stereo unspecified)
solubility [1]: 20 to 30 µM (≈ 6.29 to 9.43 µg/mL) | IC50 [2]: 8.2 nM | IC50 [3]: 108 nM | IC50 [4]: 78.3 nM

S=C(NCCCCCCCCNC(=S)NC1C2CC3CC(C2)CC1C3)NC1C2CC3CC(C2)CC1C3 (stereo unspecified)
solubility [1]: 25 to 35 µM (≈ 13.3 to 18.6 µg/mL)

CC12CC3CC(C)(C1)CC(NC(=S)Nc1ccc(Cl)cc1)(C3)C2
IC50 [2]: 1050 nM

S=C(NCCNC(=S)NC12CC3CC(CC(C3)C1)C2)NC12CC3CC(CC(C3)C1)C2
solubility [1]: 100 to 110 µM (≈ 44.7 to 49.1 µg/mL) | IC50 [2]: 987 nM

CC12CC3CC(C)(C1)CC(NC(=S)NC14CC5CC(CC(C5)C1)C4)(C3)C2
solubility [1]: 30 to 40 µM (≈ 11.2 to 14.9 µg/mL) | IC50 [2]: 16.1 nM

S=C(NCCc1ccccc1)NCC12CC3CC(CC(C3)C1)C2
solubility [1]: 25 to 30 µM (≈ 8.21 to 9.86 µg/mL) | IC50 [2]: 133 nM

S=C(NCCCCCCCCCCNC(=S)NC12CC3CC(CC(C3)C1)C2)NC12CC3CC(CC(C3)C1)C2
solubility [1]: 35 to 45 µM (≈ 19.6 to 25.2 µg/mL) | IC50 [2]: 15.3 nM | IC50 [3]: 59.5 nM | IC50 [4]: 44.4 nM

CC(NC(=S)Nc1cccc(F)c1)C12CC3CC(CC(C3)C1)C2 (stereo unspecified)
solubility [1]: 35 to 45 µM (≈ 11.6 to 15 µg/mL) | IC50 [2]: 451 nM

S=C(Nc1ccc(C23CC4CC(CC(C4)C2)C3)cc1)Nc1ccc(C23CC4CC(CC(C4)C2)C3)cc1
solubility [1]: 100 to 125 µM (≈ 49.7 to 62.1 µg/mL) | IC50 [2]: 15300 nM

S=C(NC1C2CC3CC(C2)CC1C3)NC12CC3CC(CC(C3)C1)C2 (stereo unspecified)
solubility [1]: 60 to 70 µM (≈ 20.7 to 24.1 µg/mL) | IC50 [2]: 14.8 nM

S=C(NCc1ccccc1)NC1C2CC3CC(C2)CC1C3 (stereo unspecified)
solubility [1]: 65 to 75 µM (≈ 19.5 to 22.5 µg/mL) | IC50 [2]: 34 nM | IC50 [3]: 61 nM | IC50 [4]: 60.3 nM

S=C(NCCCCCNC(=S)NC12CC3CC(CC(C3)C1)C2)NC12CC3CC(CC(C3)C1)C2
solubility [1]: 80 to 90 µM (≈ 39.1 to 44 µg/mL) | IC50 [2]: 21.1 nM | IC50 [3]: 36.2 nM | IC50 [4]: 46.1 nM

S=C(Nc1ccc(Cl)cc1)NC12CC3CC(CC(C3)C1)C2
IC50 [2]: 34.7 nM

S=C(NCCCCNC(=S)NC12CC3CC(CC(C3)C1)C2)NC12CC3CC(CC(C3)C1)C2
solubility [1]: 90 to 100 µM (≈ 42.7 to 47.5 µg/mL) | IC50 [2]: 90.8 nM | IC50 [3]: 130 nM | IC50 [4]: 123 nM

S=C(Nc1ccccc1)NC1C2CC3CC(C2)CC1C3 (stereo unspecified)
solubility [1]: 70 to 80 µM (≈ 20.1 to 22.9 µg/mL) | IC50 [2]: 229 nM | IC50 [3]: 408 nM | IC50 [4]: 356 nM

CC12CC3CC(C)(C1)CC(NC(=S)Nc1ccc(F)cc1)(C3)C2
solubility [1]: 175 to 200 µM (≈ 58.2 to 66.5 µg/mL) | IC50 [2]: 551 nM
